This is an account of results in ChEMBL document CHEMBL4387775, “Minimum structural requirements for inhibitors of the zinc finger protein TRAF6” (Bioorg Med Chem Lett, 2019).

The structures appear in SMILES notation. Activity calls are given as the source filed them. The calls are words filed in the database; no cut-off is given here.

The target of series [1] is T1, TNF receptor-associated factor 6 (Homo sapiens) (UniProt Q9Y4K3).
T1 sequence (whole entry): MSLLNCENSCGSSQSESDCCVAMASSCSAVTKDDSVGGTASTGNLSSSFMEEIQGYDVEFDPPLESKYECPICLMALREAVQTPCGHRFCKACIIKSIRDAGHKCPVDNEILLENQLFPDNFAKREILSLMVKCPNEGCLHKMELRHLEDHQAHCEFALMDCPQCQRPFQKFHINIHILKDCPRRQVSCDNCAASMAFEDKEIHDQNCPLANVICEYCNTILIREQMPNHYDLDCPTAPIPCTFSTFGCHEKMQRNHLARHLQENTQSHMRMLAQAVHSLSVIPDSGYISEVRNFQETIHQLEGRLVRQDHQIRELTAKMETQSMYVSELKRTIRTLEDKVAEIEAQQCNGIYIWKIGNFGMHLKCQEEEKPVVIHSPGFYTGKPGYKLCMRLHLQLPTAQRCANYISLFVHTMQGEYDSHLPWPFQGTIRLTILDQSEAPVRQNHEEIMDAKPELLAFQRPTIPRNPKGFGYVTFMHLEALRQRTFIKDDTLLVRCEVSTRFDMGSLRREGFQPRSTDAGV
As to the kind of experiment: Inhibition of TRAF6 (unknown origin)-mediated NFkappaB activation expressed in human HeLaS3 cells harboring 3kappaB-tk-luc at 10 uM preincubated for 1 hr followed by Il1alpha-stimulation and measured after 3 hrs in presence of DTT by dual-luciferase reporter gene assay relative to control. The class given is cell-based. An outline of the steps: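 Cells co-transfected with 3κB-tk-luc and pRL-Luc (β-actin-driven renilla), cultured 1 day, then given compound (10 μM) plus DTT (30 μM) for 1 h before IL-1α (10 ng/mL) stimulation for 3 h. Dual-luciferase read-out: κB-firefly signal normalized to renilla, reported as relative NF-κB activity.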

A further series concerns HeLa S3. As to the kind of experiment: Cytotoxicity against human HeLaS3 cells assessed as reduction in cell viability at 10 uM measured after 8 hrs in presence of DTT by MTT assay relative to control. The class given is functional. An outline of the steps: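 Cells treated with compound at 10 μM together with DTT (30 μM), incubated 8 h, then viability read by MTT assay; shown as activity relative to control.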
For orientation: Formazan colour is commonly taken as a measure of viable cells.

The nature of series [2]: Prodrug conversion in human HeLaS3 assessed as NpSH formation at 10 uM. The class given is ADME, cell-based. Particulars: hela s3, 10 µM.
For series [3], the target named is T1, TNF receptor-associated factor 6 (Homo sapiens). The series can be described thus: Inhibition of TRAF6 (unknown origin)-mediated NFkappaB activation expressed in human HeLaS3 cells harboring 3kappaB-tk-luc at 10 uM preincubated for 1 hr followed by Il1alpha-stimulation and measured after 3 hrs by dual-luciferase reporter gene assay relative to control. The class given is cell-based. An outline of the steps:
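Cells co-transfected with 3κB-tk-luc (triple κB site driving firefly luciferase) and pRL-Luc (β-actin promoter driving renilla luciferase), cultured 1 day, given compound (10 μM) without DTT for 1 h, then stimulated with IL-1α (10 ng/mL) for 3 h. Lysates read by dual-luciferase assay; firefly signal normalized to renilla, expressed as relative NF-κB activity.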

By inhibition is commonly meant the drop in the measured response relative to a control, in per cent. Regarding `CN(C)c1ccnc(CNCCS)c1`, in series [1], the inhibition result is “inactive”.

Turning to `SCCNCc1ccccn1`, in series [1], the inhibition entry is “inactive”.

For `O=[N+]([O-])c1ccccc1S`, the inhibition result in series [1] is “inactive”. In addition, the Activity in the series with HeLa S3 stood at 24%.

For the compound `O=[N+]([O-])c1ccccc1SSCCNCc1cccc(CNCCSSc2ccccc2[N+](=O)[O-])c1`, the inhibition entry in series [1] is “inactive”. For the same compound, in series [2], the Drug metabolism entry was “Metabolite_Detected”.

Take `Sc1ccccc1NCc1ccccn1`: the inhibition entry in series [1] is “inactive”.

Turning to `O=C(CCCC[C@@H]1SC[C@@H]2NC(=O)N[C@@H]21)NCCCCCCOC(=O)Nc1cc(CNCCS)nc(CNCCS)c1`, the inhibition in series [1] is 78%.

For the compound `CCCCCCCCCCCCOC(=O)Nc1cc(CNCCS)nc(CNCCS)c1`, the inhibition result in series [1] was “inactive”.

On to `CC(C)=CCC/C(C)=C/CC/C(C)=C/COC(=O)Nc1cc(CNCCS)nc(CNCCS)c1`, for which the inhibition result in series [1] is “inactive”.

With `O=[N+]([O-])c1ccccc1SSc1ccccc1[N+](=O)[O-]`, the Drug metabolism entry in series [2] is recorded as “Metabolite_Detected”.

Consider `O=[N+]([O-])c1ccccc1SSCCNCc1cccc(CNCCSSc2ccccc2[N+](=O)[O-])n1`, for which the inhibition in series [1] amounted to 84%; in series [3], 76%. Also, the Drug metabolism result in series [2] is recorded as “Metabolite_Detected”.

Regarding `CN(C)c1cc(CNCCSSc2ccccc2[N+](=O)[O-])nc(CNCCSSc2ccccc2[N+](=O)[O-])c1`, the inhibition in series [1] was 89%; in series [3] it was 80%. Besides, the outcome in the series with HeLa S3 was inactive. Also, the Drug metabolism entry in series [2] was “Metabolite_Detected”.
